We go through four compounds from ChEMBL document CHEMBL1145287, “Docking and 3-D QSAR studies on indolyl aryl sulfones. Binding mode exploration at the HIV-1 reverse transcriptase non-nucleoside binding site and design of highly active N-(2-hydroxyethyl)carboxamide and N-(2-hydroxyethyl)carbohydrazide derivatives” (J Med Chem, 2005).

Settings in all cases: Homo sapiens
In experiment [1] the test system is MT4. The experiment can be described thus: Protection of infected MT-4 cells from wtIIIB-HIV-1-induced cytopathogenicity. It counts as functional, cell-based. An outline of the steps: (§1)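 MT-4 cells (1 × 10⁴/well, RPMI 1640 with 10% FCS, 37 °C, 5% CO₂) were infected with HIV-1 IIIB (H9/IIIB supernatant) at an inoculum causing complete cytopathicity by day 4, across graded compound concentrations. Viability was read by MTT, with cytotoxicity run in parallel on mock-infected cells. Concentration giving 50% protection reported as the mean of three experiments.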

The test system of experiment [2] is MT4. In words: (§2) Concentration required for 50% protection of infected MT-4 cells from wtIIIB-HIV-1-induced cytopathogenicity was determined by the MTT method. It counts as functional, cell-based. The gist of the method:
as §1
(In general: Cytopathic effects are the visible damage that an infection or toxin causes in cultured cells.)

Experiment [3] relates to C8166. In words: Compound concentration required to reduce the amount of p24 by 90% in C8166 cells infected with an efavirenz-resistant strain EFVR carrying mutations K103R, V179D, and P225H. It is filed as functional. The gist of the method:
(§3)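 C8166 cells (1 × 10⁴/well) with serial compound dilutions (200 mM DMSO stock diluted in medium), infected with K103R/V179D/P225H virus selected from IIIB by passage in C8166 cells with efavirenz up to 2 μM (stock 3.0 × 10⁵ CCID₅₀/mL); 37 °C incubation; p24 measured by immunoenzymatic kit; value = concentration giving 90% p24 reduction.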

For experiment [4], the system named is C8166. The experiment can be described thus: Concentration required to reduce the amount of p24 by 90% in C8166 cells infected with an efavirenz-resistant strain EFVR. It counts as functional. An outline of the steps: as §3
Experiment [5] has as its system MT4. In words: Compound concentration required to achieve 50% protection of infected MT-4 cells from K103N-Y181C strain was determined by the MTT method. It is filed as functional, cell-based. An outline of the steps: (§4)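 MT-4 cells (1 × 10⁴/well, RPMI 1640 + 10% FCS) exposed to serial compound dilutions (200 mM DMSO stock diluted in medium), infected with enough virus to give full cytopathicity by day 4; wt IIIB from H9/IIIB supernatant, Y181C and K103N–Y181C from NNRTI-selected passages.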
A general note: Tetrazolium assays rely on reduction of a dye to a coloured formazan, in cell work by metabolically active cells.

In experiment [6] the test system is MT4. The experiment can be described thus: Concentration required to achieve 50% protection of infected MT-4 cells from Y181C-HIV-1 strain. It is filed as functional, cell-based. An outline of the steps: as §4
Experiment [7] concerns MT4. In words: Compound concentration required to achieve 50% protection of infected MT-4 cells from Y181C strain was determined by the MTT method. It counts as functional, cell-based. An outline of the steps:
as §4

Experiment [8] concerns C8166. In words: Compound concentration required to reduce the amount of p24 by 90% in wtIIIBinfected C8166 cells. It is filed as functional. An outline of the steps: (§5)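 Acute infection of C8166 cells (1 × 10⁴/well, RPMI 1640 with 10% FCS, 37 °C, 5% CO₂) by HIV-1 IIIB from persistently infected H9/IIIB supernatant, with a virus inoculum sized to cause complete cytopathicity at day 4, in the presence of serially diluted compound (DMSO stock diluted in medium). p24 antigen was measured by immunoenzymatic kit. Concentration giving 90% reduction of p24 reported.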

The test system of experiment [9] is MT4. In words: Concentration required to achieve 50% protection of infected MT-4 cells from K103N-Y181C. It is filed as functional, cell-based. The gist of the method:
as §4

Experiment [10] has as its system C8166. In words: Concentration required to reduce the amount of p24 by 90% in wtIIIB-HIV-1-infected C8166 cells. It is filed as functional. The gist of the method: as §5
Experiment [11] relates to MT4. Described as §2. It is filed as functional, cell-based. The gist of the method:
as §4
The source holds these as a separate data set.

As to `Cc1cc(C)cc(S(=O)(=O)c2c(C(=O)NNCCO)[nH]c3ccc(Cl)cc23)c1`, the EC50 (commonly the concentration needed to bring the measured effect to its halfway point) in the experiment on MT4 [1] was 1 nM; with MT4 [2], 1 nM; with MT4 [5], 10000 nM; in the experiment with MT4 [6], 30 nM; in the experiment on MT4 [7] it was 30 nM; in the experiment with MT4 [9], 10000 nM. This compound displayed a concentration giving a half-maximal response (EC50) in the experiment on MT4 [11] of 1 nM. In addition, the 90% effect concentration (EC90) (usually the concentration at which the effect reaches the 90% level) stood at 200 nM in the experiment with C8166 [3], 200 nM in the experiment with C8166 [4], 6 nM in the experiment on C8166 [8] and 6 nM with C8166 [10].

For `Cc1cc(C)cc(S(=O)(=O)c2c(C(=O)NCCO)[nH]c3ccc(Cl)cc23)c1`, the 50% effective concentration (EC50) in the experiment with MT4 [1] was 1 nM; in the experiment on MT4 [2], 1 nM; in the experiment on MT4 [5], 500 nM; with MT4 [6], 10 nM; in the experiment on MT4 [7] it was 10 nM; with MT4 [9], 500 nM. This compound also registered an EC50 in the experiment with MT4 [11] of 1 nM. Also, the EC90 in the experiment with C8166 [3] was determined as 100 nM; in the experiment with C8166 [4] it was 100 nM; in the experiment with C8166 [8], 5 nM; in the experiment with C8166 [10] it was 5 nM.

As to `O=C1Nc2ccc(Cl)cc2[C@@](C#CC2CC2)(C(F)(F)F)O1` [EFAVIRENZ], the EC90 came to 1800 nM in the experiment with C8166 [3], 1800 nM in the experiment on C8166 [4], 8 nM in the experiment on C8166 [8] and 8 nM in the experiment on C8166 [10]. Besides, the EC50 in the experiment on MT4 [5] and in the experiment on MT4 [9] was 150 nM throughout.

On to `Cc1ccnc2c1NC(=O)c1cccnc1N2C1CC1` [NEVIRAPINE], for which the EC90 in the experiment on C8166 [3] was over 30000 nM; with C8166 [4] it was over 30000 nM; in the experiment with C8166 [8], 120 nM; in the experiment on C8166 [10] it was 120 nM. For the same compound, the concentration giving a half-maximal response (EC50) in the experiment with MT4 [5], in the experiment with MT4 [6], with MT4 [7] and with MT4 [9] was over 30000 nM in each case.
